Assay outcomes deposited in PubChem BioAssay by several laboratories.
Only some compounds are listed: those with a hit (about 2.3% of all), similar ones and a draw of the others.
Mcl1-Bid inh – disrupts binding of human Mcl-1 to Bid peptide. 0.97% of 220,000 active. AID 1021. TR-FRET Mcl-1/Bid-Dy647 peptide binding, 1536-well. inhibition, % at 21.7 µM. Q07820;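 active = compounds that cut the binding signal by more than half at the single screening dose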;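 also: His-tagged Mcl-1 with europium anti-His antibody binding Bid BH3 peptide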
Target sequence (Q07820 whole entry, looked up): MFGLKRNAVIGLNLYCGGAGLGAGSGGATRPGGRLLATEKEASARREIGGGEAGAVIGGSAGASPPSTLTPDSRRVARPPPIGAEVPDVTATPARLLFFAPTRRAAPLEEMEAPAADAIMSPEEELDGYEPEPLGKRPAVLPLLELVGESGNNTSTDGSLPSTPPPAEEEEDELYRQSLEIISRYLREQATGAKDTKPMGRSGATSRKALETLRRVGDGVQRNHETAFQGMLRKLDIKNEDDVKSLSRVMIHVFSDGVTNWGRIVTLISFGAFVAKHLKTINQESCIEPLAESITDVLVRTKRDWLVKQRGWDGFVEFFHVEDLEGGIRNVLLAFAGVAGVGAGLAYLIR
Mcl1 Noxa PPI – disrupts binding of human Mcl-1 to Noxa peptide. TR-FRET Mcl-1/Noxa peptide binding, 2 h. 1.5% of 220,000 active. AID 1022. Q07820. inhibition, % at 21.7 µM;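 active = compounds that cut the protein-peptide binding signal by more than 50% relative to plate controls in a single-dose test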;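 also: His-tagged Mcl-1 with rhodamine Noxa BH3 peptide and terbium anti-His antibody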
MCL1-BIM inh – MCL1-BIM-BH3 interaction inhibition (human) | GST-MCL1 / FITC-Bim-BH3 fluorescence polarization | 0.68% of 320,000 active | Q07820 | inhibition, % at 10.9 µM;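 active = inhibition above the mean inhibition of all tested compounds plus 3 SD, set per campaign, cut at about 40% in these data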;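 also: higher means more loss of mP so more displacement of Bim peptide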
T cell modulator – modulates CD8 T cell binding to vesicles. 0.068% of 330,000 active. response (vesicle binding), % at 7 µM. 2C CD8+ T cell-vesicle binding, flow cytometry; hits give low values;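 active = response, share of CD8 T cells binding vesicles, and their 90th percentile fluorescence all below set limits, cut at about 80% in these data, passing the limit was not always enough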;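 also: values below 100% mean blocked vesicle binding to the CD8+ T cells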
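Also added: QL9-peptide-loaded Drosophila micro-vesicles bearing Ld, ICAM-1 and B7-1; Test system: purified 2C TCR transgenic mouse naive CD8+ T cells; Measured by: cytometric PE anti-B7-1 and Alexa647 anti-CD8 signals after 1% paraformaldehyde fixation; Timing: binding step 1.5 h, 37 °C, antibody labelling 20 min, ice.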
Bim-Mcl-1 – inhibitors of Bim-Mcl-1 interaction, human | Bead-based flow cytometry, Bim peptide-Mcl-1 binding | inhibition, % at 10 µM | 0.1% of 190,000 active; in the data active = inhibition above about 40%
DSG3 Ab inh – human desmoglein-3 autoantibody binding inhibition; 0.48% of 310,000 active; binding (percent of control), % at 10 µM; P32926; DSG3-coupled beads, scFv-anti-DSG3-GFP binding, flow cytometry; hits give low values;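 active = binding more than 3 SD below its plate's average and above zero; inconclusive = below that plate limit but binding exactly zero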;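 also: hits lower antibody fragment binding to DSG3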
A number is an active result; - = inactive; ? = inconclusive; . = no result given.

SMILES	Mcl1-Bid inh	Mcl1 Noxa PPI	MCL1-BIM inh	T cell modulator	Bim-Mcl-1	DSG3 Ab inh
COc1cccc(C(C(=O)NC2CCCC2)N(C(=O)CNC(=O)c2ccco2)c2cccnc2)c1 (stereo not given)	.	.	-	-	.	-
O=Cc1cn(-c2ccccc2)nc1-c1cc2c(ccc3ccccc32)oc1=O	-	-	-	-	-	-
CN(C(=O)c1ccc(NC(=O)Cc2ccc(NC(=O)C3CCCN(S(=O)(=O)c4cccc([N+](=O)[O-])c4)C3)cc2)cc1)C1CCCC1 (stereo not given)	.	.	.	.	.	-
O=C(O)C(O)c1ccco1 (stereo not given)	-	67.3	.	.	-	-
Cc1cc(C)n(C(=O)Cc2cn3ccsc3n2)n1	-	-	-	72	-	-
CCOc1ccc2[nH]c(C)c(CN3CCCCCC3)c(=O)c2c1	.	.	-	-	.	-
CC(C)NC(=O)c1ccc(CNC(=O)OCC(F)(F)F)cc1	-	-	-	-	-	-
COc1cc(C(C)=O)ccc1OCC(O)CNCC1(N2CCCCC2)CCCCC1 (stereo not given)	-	-	-	-	-	.
CCOC(=O)c1ccc(NC(=O)CC2S/C(=N/N=C/c3c[nH]c4ccccc34)NC2=O)cc1 (stereo not given)	62.5	61.2	-	-	.	.
N=c1sccn1CC(=O)NCCc1ccc(Cl)cc1Cl	-	51.2	-	-	-	-
CCCCn1c(SCC(=O)c2ccc(O)c(O)c2)nc2ccsc2c1=O	-	55	-	-	-	-
CC(C)CN(C(=O)c1cc(=O)[nH]c2ccccc12)c1c(N)n(Cc2ccccc2)c(=O)[nH]c1=O	.	.	-	-	.	-
COc1ccc(C(=O)CSc2nnc(-c3ccco3)n2C)cc1	-	-	-	-	-	-
Cc1ccc2nc3nc(NCC4CCCO4)c(C(=O)NC4CCCC4)cc3c(=O)n2c1 (stereo not given)	-	-	-	-	-	-
CC(=O)[C@@H]1[C@@H]2C(=O)N(Cc3ccccc3)C(=O)[C@@H]2C2c3ccccc3C=CN21 (stereo not given in full)	-	-	49.6	-	-	-
COc1ccc(C(=O)NCc2ccc3c(c2)cc(C)n3C)cc1OC	-	-	-	-	-	-
CCCNC(=O)c1ccc(Cn2c(=S)[nH]c3c([nH]c4ccc(OC)cc43)c2=O)cc1	-	60	-	-	-	-
CCOC(=O)CN1C(=O)S/C(=C\c2ccc(-c3cccc(C(=O)O)c3C)o2)C1=O	.	.	-	-	.	-
CC(OC(=O)c1ccc2c(=O)n3c(nc2c1)CCCCC3)C(=O)Nc1ccc(F)cc1Cl (stereo not given)	63.9	-	-	-	-	.
CC1CCCC(NC(=O)CCN2C(=O)COc3ccccc32)C1C (stereo not given)	.	.	.	.	.	-
CC12CCCC(CC(=O)O)(C1)NC(=O)C2 (stereo not given)	.	.	.	.	.	64.2
CCSc1nnc(NC(=O)CN2C(=O)N(C)C3(CCCCC3)C2=O)s1	.	.	.	.	.	-
CN1C(=O)[C@H]2[C@@H](c3ccc(C(F)(F)F)cc3)N[C@]3(CCCN(CC4CCCCC4)C3=O)[C@H]2C1=O	.	.	.	.	.	-
C(=N\N1CCN(Cc2cccc3ccccc23)CC1)/c1cccnc1	57.9	-	-	-	-	.
CCN1/C(=C/c2ccc3ccccc3[n+]2CCCS(=O)(=O)[O-])C=Cc2cc(C)ccc21	.	.	.	-	.	-
SMILES	Mcl1-Bid inh	Mcl1 Noxa PPI	MCL1-BIM inh	T cell modulator	Bim-Mcl-1	DSG3 Ab inh
CCOC(=O)c1c(NS(=O)(=O)c2ccc(Br)cc2)sc2c1CCC2	-	51	-	-	-	-
CCOc1ccccc1N(CC(=O)Nc1ccccc1Br)S(=O)(=O)c1ccccc1	.	.	.	.	.	-
CC(CCc1ccccc1)NC(=O)c1nnc(Cc2ccc(Cl)cc2)o1 (stereo not given)	-	-	-	-	-	-13.4
Cc1ccc(-c2cc(C(=O)Nc3nccs3)c3ccccc3n2)c(C)c1	-	-	-	-	-	-
Oc1ccc(-c2csc(Nc3ncccn3)n2)cc1O	-	87	.	.	-	-
O=C1C(Cl)=C(Nc2ccccc2O)C(=O)N1c1ccccc1	-	70	-	-	-	-
COc1ccccc1C1NC=C([N+](=O)[O-])C=C1[N+](=O)[O-] (stereo not given)	-	77.3	-	-	-	-
Cc1cc(NC(=O)CSc2nnc(NC(=O)C3CC(=O)N(c4ccccc4)C3)s2)no1 (stereo not given)	51	-	-	-	-	-
CCOC(=O)N1CCN(C(=O)c2ccc3c(c2)NC(=O)/C(=C\c2cccc(C)c2)S3)CC1	.	.	-	-	.	-
O=[N+]([O-])c1ccc(NC(=S)NCc2ccc(F)cc2)cc1	.	.	-	-	.	-
Nc1nnc(CC(=O)N/N=C/c2ccc(-c3ccccc3Cl)o2)s1	-	-	-	-	-	-
COC(=O)N/N=C/c1cn(Cc2ccc(F)cc2)c2ccccc12	-	-	-	-	.	.
COCCn1c(-c2ccc(C)cc2)nc2oc3cc(OC)ccc3c(=O)c2c1=O	52.9	-	-	-	.	-
